One block for each molecule: values may come before it. The source made the active and inactive calls. The rule behind the calls is not given here.
Legend:
SH-SY5Y [1] = assay: Neuroprotective activity against NMDA-induced cell damage in human SH-SY5Y cells assessed as cell viability at 100 uM preincubated for 6 hrs followed by NMDA addition and measured after 30 mins by MTT assay (reference value: 58.7 +/- 2.3%)
SH-SY5Y [2] = assay: Neuroprotective activity against NMDA-induced cell damage in human SH-SY5Y cells assessed as cell viability at 10 uM preincubated for 6 hrs followed by NMDA addition and measured after 30 mins by MTT assay (reference value: 58.7 +/- 2.3%); format: functional; conditions: read-out: Activity
SH-SY5Y [3] = assay: Neuroprotective activity against NMDA-induced cell damage in human SH-SY5Y cells assessed as cell viability at 0.1 uM preincubated for 6 hrs followed by NMDA addition and measured after 30 mins by MTT assay (reference value: 58.7 +/- 2.3%); format: functional; conditions: read-out: Activity
SH-SY5Y [4] = assay: Neuroprotective activity against NMDA-induced cell damage in human SH-SY5Y cells assessed as cell viability at 1 uM preincubated for 6 hrs followed by NMDA addition and measured after 30 mins by MTT assay (reference value: 58.7 +/- 2.3%); format: functional; conditions: read-out: Activity
[5] = Clearance in human liver microsomes at 10 uM preincubated for 10 mins followed by NADPH addition and measured up to 60 mins; format: ADME, microsome; conditions: read-out: CLH
Procedure, shortened: (§1)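 Human liver microsomes were incubated for 60 min with an NADPH regenerating system to derive T1/2 and CL (µL/min/mg). A no-cofactor sample, with buffer replacing NADPH, was run alongside over 60 min to give % parent remaining.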

[6] = target: Glutamate receptor ionotropic, NMDA 2B (Homo sapiens) (UniProt Q13224); assay: Antagonist activity at NR2B NMDA receptor in human SH-SY5Y cells assessed as inhibition of NMDA-induced intracellular Ca2+ influx at 10 uM incubated for 3 hrs prior to fluo-3AM dye addition for 30 mins followed by NMDA addition and measured every 5 secs by laser scanning confocal microscopic analysis; format: cell-based
Procedure, shortened: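 SH-SY5Y cells were loaded with fluo-3 AM, and cytoplasmic Ca²⁺ was followed as green fluorescence by laser scanning confocal microscopy over time. NMDA was added at 2 mM final to cells with or without compound pretreatment; n = 9 cells per group.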

[7] = Metabolic stability in human liver microsomes assessed as parent compound remaining at 10 uM after 60 mins in absence of NADPH; format: ADME, microsome; conditions: read-out: Stability
Procedure, shortened: as §1

SH-SY5Y [8] = assay: Down regulation of NMDA-induced NR2B level in human SH-SY5Y cells at 0.1 to 10 uM preincubated for 6 hrs followed by NMDA addition and measured after 30 mins by Western blot analysis; format: functional, cell-based
Procedure, shortened: (§2)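 SH-SY5Y lysates were analysed by Western blot for NR2B expression and for p-ERK1/2 relative to total ERK. Data are means ± S.E.M., n = 3, compared against control and NMDA-treated groups.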

[9] = target: Glutamate receptor ionotropic, NMDA 2B (Homo sapiens) (UniProt Q13224); assay: Antagonist activity at NR2B NMDA receptor in human SH-SY5Y cells assessed as inhibition of NMDA-induced decrease in ERK1/2 phosphorylation at 0.1 to 10 uM preincubated for 6 hrs followed by NMDA addition and measured after 30 mins by Western blot analysis; format: cell-based
Procedure, shortened: as §2

[10] = Half life in human liver microsomes at 10 uM preincubated for 10 mins followed by NADPH addition and measured up to 60 mins; format: ADME, microsome
Procedure, shortened: as §1

Chain of Glutamate receptor ionotropic, NMDA 2B (Homo sapiens) (Q13224 27-1484 limits assumed): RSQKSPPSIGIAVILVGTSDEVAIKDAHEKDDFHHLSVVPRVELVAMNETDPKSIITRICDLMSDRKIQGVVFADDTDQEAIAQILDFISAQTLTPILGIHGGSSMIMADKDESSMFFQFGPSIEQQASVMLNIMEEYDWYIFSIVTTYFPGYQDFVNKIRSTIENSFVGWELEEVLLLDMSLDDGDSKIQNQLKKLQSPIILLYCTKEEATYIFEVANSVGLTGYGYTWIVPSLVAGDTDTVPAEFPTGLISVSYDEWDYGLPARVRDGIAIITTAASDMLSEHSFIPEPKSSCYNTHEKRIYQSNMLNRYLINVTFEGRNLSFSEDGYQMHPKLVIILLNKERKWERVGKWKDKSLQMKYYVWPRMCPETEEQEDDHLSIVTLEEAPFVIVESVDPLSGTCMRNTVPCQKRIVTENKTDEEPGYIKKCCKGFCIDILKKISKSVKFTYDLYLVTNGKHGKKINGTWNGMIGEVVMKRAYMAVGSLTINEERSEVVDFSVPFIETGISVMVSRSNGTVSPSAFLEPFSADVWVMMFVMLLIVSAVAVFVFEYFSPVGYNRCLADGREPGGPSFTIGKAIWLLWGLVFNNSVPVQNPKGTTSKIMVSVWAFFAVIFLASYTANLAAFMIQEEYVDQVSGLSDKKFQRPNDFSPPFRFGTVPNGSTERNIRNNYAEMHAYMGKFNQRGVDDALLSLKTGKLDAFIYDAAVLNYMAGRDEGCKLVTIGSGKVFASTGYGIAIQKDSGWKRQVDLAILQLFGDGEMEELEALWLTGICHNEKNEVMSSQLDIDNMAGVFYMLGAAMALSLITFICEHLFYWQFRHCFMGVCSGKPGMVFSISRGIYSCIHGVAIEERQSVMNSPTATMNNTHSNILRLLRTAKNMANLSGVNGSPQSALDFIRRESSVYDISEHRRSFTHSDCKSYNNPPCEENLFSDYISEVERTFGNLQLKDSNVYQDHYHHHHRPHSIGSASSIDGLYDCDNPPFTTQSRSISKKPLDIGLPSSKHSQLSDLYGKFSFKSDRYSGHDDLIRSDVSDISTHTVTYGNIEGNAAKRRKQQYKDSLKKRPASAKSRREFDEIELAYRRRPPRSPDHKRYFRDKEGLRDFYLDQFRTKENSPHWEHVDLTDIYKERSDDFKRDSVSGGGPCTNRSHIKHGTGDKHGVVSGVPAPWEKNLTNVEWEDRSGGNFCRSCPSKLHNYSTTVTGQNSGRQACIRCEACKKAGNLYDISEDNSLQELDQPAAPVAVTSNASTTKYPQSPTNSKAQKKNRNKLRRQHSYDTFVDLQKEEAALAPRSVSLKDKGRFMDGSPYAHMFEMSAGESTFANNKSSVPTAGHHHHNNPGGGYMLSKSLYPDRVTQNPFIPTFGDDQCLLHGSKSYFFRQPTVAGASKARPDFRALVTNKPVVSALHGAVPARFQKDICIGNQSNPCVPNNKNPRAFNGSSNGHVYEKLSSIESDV

Structure (SMILES): O=C(NCc1ccc(F)cc1)[C@H]1CCC2=Nc3ccccc3CN21
Activity (SH-SY5Y [1]): 63.9%
viability at 10 µM (SH-SY5Y [2]): 72.9%
viability at 0.1 µM (SH-SY5Y [3]): 71.1%
viability at 1 µM (SH-SY5Y [4]): 74.7%

Structure (SMILES): O=C(NCc1ccc(O)cc1)[C@H]1CCC2=Nc3ccc(Br)cc3CN21
Activity (SH-SY5Y [1]): 56.9%
viability at 10 µM (SH-SY5Y [2]): 67.4%
viability at 0.1 µM (SH-SY5Y [3]): 75%
viability at 1 µM (SH-SY5Y [4]): 78%

Structure (SMILES): O=C(NCc1ccc(O)cc1)[C@@H]1CCC2=Nc3ccccc3CN21
Activity (SH-SY5Y [1]): 70.3%
viability at 10 µM (SH-SY5Y [2]): 73.8%
viability at 0.1 µM (SH-SY5Y [3]): 67.6%
viability at 1 µM (SH-SY5Y [4]): 72%

Structure (SMILES): O=C(Nc1ccc(O)cc1)[C@@H]1CCC2=Nc3ccccc3CN21
Activity (SH-SY5Y [1]): 70.9%
viability at 10 µM (SH-SY5Y [2]): 70.1%
viability at 0.1 µM (SH-SY5Y [3]): 67.7%
viability at 1 µM (SH-SY5Y [4]): 68.3%

Structure (SMILES): COc1ccc(NC(=O)[C@@H]2CCC3=Nc4ccccc4CN32)cc1
Activity (SH-SY5Y [1]): 48.4%
viability at 10 µM (SH-SY5Y [2]): 66.4%
viability at 0.1 µM (SH-SY5Y [3]): 64.7%
viability at 1 µM (SH-SY5Y [4]): 72.7%

Structure (SMILES): COc1ccc(CNC(=O)[C@H]2CCC3=Nc4ccccc4CN32)cc1
Activity (SH-SY5Y [1]): 58.4%
viability at 10 µM (SH-SY5Y [2]): 76.2%
viability at 0.1 µM (SH-SY5Y [3]): 66.6%
viability at 1 µM (SH-SY5Y [4]): 70.7%

Structure (SMILES): O=C(NCCCc1ccccc1)[C@@H]1CCC2=Nc3ccccc3CN21
Activity (SH-SY5Y [1]): 30.3%
viability at 10 µM (SH-SY5Y [2]): 63.4%
viability at 0.1 µM (SH-SY5Y [3]): 67.2%
viability at 1 µM (SH-SY5Y [4]): 71.2%

Structure (SMILES): O=C(Nc1ccc(O)cc1)[C@@H]1CCC2=Nc3ccc(Br)cc3CN21
Activity (SH-SY5Y [1]): 68.4%
viability at 10 µM (SH-SY5Y [2]): 68%
viability at 0.1 µM (SH-SY5Y [3]): 62.9%
viability at 1 µM (SH-SY5Y [4]): 66.2%

Structure (SMILES): O=C(NCc1ccc(F)cc1)[C@@H]1CCC2=Nc3ccc(Br)cc3CN21
Activity (SH-SY5Y [1]): 60.1%
viability at 10 µM (SH-SY5Y [2]): 70.4%
viability at 0.1 µM (SH-SY5Y [3]): 64.8%
viability at 1 µM (SH-SY5Y [4]): 70.4%

microsomal CLint at 10 µM [5]: 46.3 µL/min/mg
inhibition [6]: Active
remaining at 1 h, 10 µM [7]: 99.3%
inhibition [9]: Active
half-life at 10 µM [10]: 29.9 min
Structure (SMILES): O=C(NCCc1ccc(O)cc1)[C@@H]1CCC2=Nc3ccc(Br)cc3CN21
Activity (SH-SY5Y [1]): 78.6%
Activity (SH-SY5Y [8]): Active
viability at 10 µM (SH-SY5Y [2]): 84.4%
viability at 0.1 µM (SH-SY5Y [3]): 75.8%
viability at 1 µM (SH-SY5Y [4]): 80%

Structure (SMILES): O=C(NCc1ccccc1)[C@@H]1CCC2=Nc3ccccc3CN21
Activity (SH-SY5Y [1]): 64.4%
viability at 10 µM (SH-SY5Y [2]): 70.5%
viability at 0.1 µM (SH-SY5Y [3]): 68.4%
viability at 1 µM (SH-SY5Y [4]): 71.6%

microsomal CLint at 10 µM [5]: 1180 µL/min/mg
remaining at 1 h, 10 µM [7]: 3.2%
half-life at 10 µM [10]: 1.2 min
Structure (SMILES): COc1ccc(COC(=O)[C@@H]2CCC3=Nc4ccccc4CN32)cc1
Activity (SH-SY5Y [1]): 63.6%
viability at 10 µM (SH-SY5Y [2]): 65.3%
viability at 0.1 µM (SH-SY5Y [3]): 61.4%
viability at 1 µM (SH-SY5Y [4]): 64.1%

Structure (SMILES): O=C(NCc1ccc(O)cc1)[C@H]1CCC2=Nc3ccccc3CN21
Activity (SH-SY5Y [1]): 60.9%
viability at 10 µM (SH-SY5Y [2]): 64.2%
viability at 0.1 µM (SH-SY5Y [3]): 65.2%
viability at 1 µM (SH-SY5Y [4]): 68%

Structure (SMILES): O=C(Nc1ccc(O)cc1)[C@H]1CCC2=Nc3ccccc3CN21
Activity (SH-SY5Y [1]): 73.3%
viability at 10 µM (SH-SY5Y [2]): 69.6%
viability at 0.1 µM (SH-SY5Y [3]): 65.6%
viability at 1 µM (SH-SY5Y [4]): 67.2%

Structure (SMILES): COc1ccc(CNC(=O)[C@@H]2CCC3=Nc4ccc(Br)cc4CN32)cc1
Activity (SH-SY5Y [1]): 55.3%
viability at 10 µM (SH-SY5Y [2]): 74.3%
viability at 0.1 µM (SH-SY5Y [3]): 60.4%
viability at 1 µM (SH-SY5Y [4]): 68.8%

Structure (SMILES): O=C(NCCCc1ccccc1)[C@H]1CCC2=Nc3ccccc3CN21
Activity (SH-SY5Y [1]): 42%
viability at 10 µM (SH-SY5Y [2]): 70.2%
viability at 0.1 µM (SH-SY5Y [3]): 62.2%
viability at 1 µM (SH-SY5Y [4]): 71.6%

Structure (SMILES): Cc1ccc(CNC(=O)[C@@H]2CCC3=Nc4ccccc4CN32)cc1
Activity (SH-SY5Y [1]): 54.5%
viability at 10 µM (SH-SY5Y [2]): 72.5%
viability at 0.1 µM (SH-SY5Y [3]): 66.2%
viability at 1 µM (SH-SY5Y [4]): 73.4%

Structure (SMILES): O=C(NCCc1ccc(O)cc1)[C@H]1CCC2=Nc3ccc(Br)cc3CN21
Activity (SH-SY5Y [1]): 81.5%
viability at 10 µM (SH-SY5Y [2]): 78.2%
viability at 0.1 µM (SH-SY5Y [3]): 67.8%
viability at 1 µM (SH-SY5Y [4]): 74.5%

Reference: ChEMBL document CHEMBL4229377, “Design, synthesis and bioevaluation of 1,2,3,9-tetrahydropyrrolo[2,1-b]quinazoline-1-carboxylic acid derivatives as potent neuroprotective agents” (Eur J Med Chem, 2018)
